Experimental data from PubChem BioAssay.
Inconclusive results are not listed.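 How the source made its calls, unless noted: active means growth inhibition above 25% in both replicates, a cutoff set 3 SD above the mean; inconclusive means above 25% in only one replicate; inactive means the rest.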

Tests used:
[1] = S. cerevisiae growth inhibition in permissive medium (OD615), pilot counter-assay for S. cerevisiae lifespan shortening project, permissive growth control (AID 705); settings: OD615, 24 h, at 10 µM, hits give high values
In short: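 System: S. cerevisiae with engineered DeaD lifespan system. Medium: SC raffinose/galactose permissive medium. Doses: single compound dose of 10 µM, 0.25% DMSO final. Schedule: 24 h exposure, 30 °C. Measured by: OD615 turbidity read. Read-out: growth inhibition.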

[2] = S. cerevisiae growth inhibition in restrictive medium, OD615, pilot screen, restrictive growth control, yeast lifespan reduction project (AID 706;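 active means growth inhibition above a set limit, 3 SD over mean compound inhibition, in both replicates, cut at about 43% in these data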;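 further: modified DeaD lifespan yeast strain shifted to restrictive glucose medium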); settings: OD615, 48 h, at 10 µM, hits give high values
In short: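 Assay system – genetically modified Saccharomyces cerevisiae, DeaD replicative lifespan assay strain · Medium – CSMM-D glucose medium · Doses – 10 µM compound, 0.25% DMSO · Times – 4 h pre-incubation, 48 h exposure at 30 °C · Signal – optical density at 615 nm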

[3] = doxorubicin toxicity protection in MRP-1 cells – H69AR cells, CellTiter-Glo, duplicate, MRP-1 activator project, pilot screen (AID 807;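 active means viability increase at or above a cutoff of the median across tested compounds plus 3 SD, cut at about 8.5% in these data, passing the limit was not always enough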;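 further: compound pretreatment 18-22 h then 72 h combined with doxorubicin; 0% = doxorubicin alone and 100% = vehicle without doxorubicin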); settings: H69AR viability with doxorubicin, CellTiter-Glo luminescence; at 10 µM; hits give high values
[4] = viability of HCT116 without oncogenic beta-catenin – human colon tumor cells, pilot screen (AID 823;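 active means cell viability at or below a set limit in both duplicate runs, the limit being the all-compound median minus 4 SD, cut at about 23% in these data, passing the limit was not always enough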;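 further: 0% = wells killed by 20 µM Hyamine and 100% = untreated DMSO cell wells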); settings: HCT116 beta-catenin knockout viability, CellTiter-Glo, 60 h; at 10 µM; hits give low values
[5] = viability of PTEN-null HCT116 cells – cell-based, HCT116 clonal line, CellTiter-Glo, pilot screen (AID 824;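 active means viability at or below 27.92% in each of two runs, the all-compound median minus 4 SD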;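 further: 0% = 20 µM Hyamine control and 100% = vehicle cell control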); settings: HCT116 PTEN-deleted viability, 60 h, at 10 µM, hits give low values
[6] = RAM pathway blockade in budding yeast – dse1pr::URA3 reporter, 5-FOA selection, pilot screen (AID 869;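 active means inhibition over a set limit, the all-compound mean plus 3 SD, in both replicate runs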;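 further: 0% = DMSO wells with no growth and 100% = 10 µM 1-NA-PP1 with full growth; RAM network block rescues cells from 5-FOA so hits raise OD615 growth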); settings: S. cerevisiae dse1pr::URA3 5-FOA growth, OD615, 2 d; at 10 µM; hits give high values; strain carries analog-sensitive mutant Cbk1 kinase
[7] = RAM signaling pathway blockade in yeast – S. cerevisiae, Pdr1DBD-CYC8 efflux-inhibited sensitized strain, primary screen (AID 1298;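 active means RAM network inhibition above 8.4% in each of two replicates, 3 SD over the compound average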;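 further: 0% = DMSO untreated cells without growth and 100% = 10 µM 1-NA-PP1 full growth; higher means more yeast growth rescued from 5-FOA killing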); settings: S. cerevisiae cbk1-as DSE1-URA3 strain, 5-FOA growth OD615, 2 d; at 50 µM; hits give high values

CC(Nc1ncnc2nc[nH]c12)c1ccccc1 (stereo not drawn)
inactive: growth inhibition [1] -8.48% | growth inhibition [2] 10.5% | viability increase [3] -1.31% | viability [4] 95.3% | viability [5] 88.9% | inhibition [6] 0.985% | RAM network inhibition [7] 4.02%

O=C(COC(=O)c1cnccn1)c1ccc(Br)cc1
inactive: growth inhibition [1] -9.27% | growth inhibition [2] -14.4% | viability increase [3] 0.41% | viability [4] 101% | viability [5] 96.7% | inhibition [6] 1.94% | RAM network inhibition [7] 2.72%

CC(=O)OCCn1c(=O)c2cc3c(=O)n(CCOC(C)=O)c(=O)c3cc2c1=O
inactive: growth inhibition [1] -7.22% | growth inhibition [2] -6.18% | viability increase [3] -0.09% | viability [4] 101% | viability [5] 98.3% | inhibition [6] 1.84% | RAM network inhibition [7] 1.25%

O=C(c1cccc2c1-c1ccccc1/C2=N/O)N1CCCCC1
inactive: growth inhibition [1] 6.27% | growth inhibition [2] -0.58% | viability increase [3] -3.72% | viability [4] 88.5% | viability [5] 92.3% | inhibition [6] 0.91% | RAM network inhibition [7] 4.23%

COc1ccc(C2CC(=O)N3CN(c4ccc(C)c(Cl)c4)CSC3=C2C#N)cc1 (stereo not drawn)
inactive: growth inhibition [1] 5.58% | growth inhibition [2] 21.9% | viability increase [3] -5.36% | viability [4] 90.1% | viability [5] 89.5% | inhibition [6] 0.91% | RAM network inhibition [7] -1.96%

COc1ccccc1C(=O)Nc1nnc(-c2ccc3c(c2)CCCC3)o1
inactive: growth inhibition [1] -10.5% | growth inhibition [2] 7.12% | viability increase [3] -0.59% | viability [4] 90.2% | viability [5] 85.1% | inhibition [6] 0.08% | RAM network inhibition [7] -0.58%

COc1cccc(C(=O)NC2CC3CCCC(C2)N3CC(=O)Nc2ccc(N(C)C)cc2)c1 (stereo not drawn)
inactive: growth inhibition [1] -14.1% | growth inhibition [2] -14.7% | viability increase [3] -0.9% | viability [4] 85.4% | viability [5] 87.8% | inhibition [6] 0.955% | RAM network inhibition [7] 1.97%

O=C(CCCc1ccccc1)NCCN1CCOCC1
inactive: growth inhibition [1] -12.1% | growth inhibition [2] -5.57% | viability increase [3] 1.56% | viability [4] 104% | viability [5] 97.9% | inhibition [6] 0.795% | RAM network inhibition [7] 2.4%

CCn1c(CNC(=O)c2cccc(C)c2)nc2ccccc21
inactive: growth inhibition [1] -6.91% | growth inhibition [2] -5.74% | viability increase [3] -0.3% | viability [4] 99.6% | viability [5] 97.2% | inhibition [6] 2.5% | RAM network inhibition [7] 5%

CCc1cccc(NC(=O)CS(=O)Cc2nc(-c3ccc(C)cc3)oc2C)c1 (stereo not drawn)
inactive: growth inhibition [1] 9.24% | growth inhibition [2] 24.4% | viability increase [3] -1.87% | viability [4] 96.1% | viability [5] 87.1% | inhibition [6] 1.46% | RAM network inhibition [7] 3.37%

CN(CC(=O)N1CC=C(c2ccccc2)CC1)S(=O)(=O)c1ccc2c(c1)c(=O)n(C)c(=O)n2C
inactive: growth inhibition [1] -1.64% | growth inhibition [2] -12.2% | viability increase [3] -3.46% | viability [4] 94.1% | viability [5] 80.3% | inhibition [6] 0.26% | RAM network inhibition [7] 5.04%

CCOC(=O)c1[nH]c(=O)[nH]c1COC(=O)c1cc2ccccc2o1
inactive: growth inhibition [1] -14.6% | growth inhibition [2] -12.6% | viability increase [3] -1.09% | viability [4] 92.6% | viability [5] 105% | inhibition [6] -0.22% | RAM network inhibition [7] 2.38%

N#CC1=C(SCc2ccccc2)NC(=O)CC1c1ccc(O)cc1 (stereo not drawn)
inactive: growth inhibition [1] -12.2% | growth inhibition [2] -15.2% | viability increase [3] -2.66% | viability [4] 98.2% | viability [5] 96.6% | inhibition [6] 0.67% | RAM network inhibition [7] 1.25%

O=C(C1CCC(CNc2c(N3CCCCC3)c(=O)c2=O)CC1)N1CCCCC1 (stereo not drawn)
inactive: growth inhibition [1] -8.65% | growth inhibition [2] -19.7% | viability increase [3] -1.79% | viability [4] 94.3% | viability [5] 93.6% | inhibition [6] 1.09% | RAM network inhibition [7] 7.26%

O=S(=O)(CCc1ccccc1)N1CCOCC1
inactive: growth inhibition [1] 1.85% | growth inhibition [2] -1.08% | viability increase [3] -1.35% | viability [4] 106% | viability [5] 103% | inhibition [6] 0.8% | RAM network inhibition [7] 2.83%

C=CCn1c(CCCNC(=O)C(C)(C)C)nc2ccccc21
inactive: growth inhibition [1] -10.7% | growth inhibition [2] -20.9% | viability increase [3] -1.33% | viability [4] 99.7% | viability [5] 96.1% | inhibition [6] 0.295% | RAM network inhibition [7] 5.54%

CCN(CC)CCCNc1nc2ccccc2[nH]1
inactive: growth inhibition [1] -4% | growth inhibition [2] -5.4% | viability increase [3] -0.63% | viability [4] 99% | viability [5] 98.3% | inhibition [6] 0.52% | RAM network inhibition [7] 4.31%

Fc1ccc(-n2[nH]nnc2=S)cc1N1CCCC1
inactive: growth inhibition [1] -3.75% | growth inhibition [2] 3.59% | viability increase [3] -1.28% | viability [4] 104% | viability [5] 99.6% | inhibition [6] -0.32% | RAM network inhibition [7] -2.49%

CCCCOc1cccc(C2(C(=O)O)CCCC2)c1
inactive: growth inhibition [1] -6.28% | growth inhibition [2] 4.47% | viability increase [3] -1.49% | viability [4] 99% | viability [5] 94.5% | inhibition [6] 1.21% | RAM network inhibition [7] 4.01%

COC(=O)c1ccsc1NC(=O)C1=COCCO1
inactive: growth inhibition [1] -9% | growth inhibition [2] -1.36% | viability increase [3] -0.42% | viability [4] 106% | viability [5] 102% | inhibition [6] 0.91% | RAM network inhibition [7] 2.35%

O=C(c1cc(-c2ccc(O)cc2)on1)N1CCCc2ccccc21
inactive: growth inhibition [1] -15.5% | growth inhibition [2] 12.2% | viability increase [3] -5.72% | viability [4] 92.6% | viability [5] 88.3% | inhibition [6] 0.66% | RAM network inhibition [7] 1.51%

O=C(O)CCC(C(=O)O)n1c(O)c(C2=c3ccccc3=NC2=O)sc1=S (stereo not drawn)
inactive: growth inhibition [1] -5.76% | growth inhibition [2] -1.01% | viability increase [3] -4.54% | viability [4] 97.7% | viability [5] 95.3% | inhibition [6] 2.23% | RAM network inhibition [7] -0.11%

CC1CCN(c2ncnc3c2cnn3-c2ccccc2)CC1
inactive: growth inhibition [1] 7.81% | growth inhibition [2] 10.9% | viability increase [3] 4.17% | viability [4] 77.8% | viability [5] 87.3% | inhibition [6] 0.495% | RAM network inhibition [7] -1.46%

COc1ccc(-c2nnc(SCC(=O)NC3CCCCC3)o2)cc1OC
inactive: growth inhibition [1] -3.22% | growth inhibition [2] 1.43% | viability increase [3] -2.07% | viability [4] 98.5% | viability [5] 98.4% | inhibition [6] 1.34% | RAM network inhibition [7] 2.65%
